{"source": "ChEMBL document CHEMBL3992532", "about": "“Structure-Based Design of Macrocyclic Factor XIa Inhibitors: Discovery of the Macrocyclic Amide Linker” (J Med Chem, 2017)", "key": {"Coagulation factor XI [1]": {"molecular_target": "T1, Coagulation factor XI (Homo sapiens, UniProt P03951)", "T1 sequence (P03951 19-387 limits assumed)": "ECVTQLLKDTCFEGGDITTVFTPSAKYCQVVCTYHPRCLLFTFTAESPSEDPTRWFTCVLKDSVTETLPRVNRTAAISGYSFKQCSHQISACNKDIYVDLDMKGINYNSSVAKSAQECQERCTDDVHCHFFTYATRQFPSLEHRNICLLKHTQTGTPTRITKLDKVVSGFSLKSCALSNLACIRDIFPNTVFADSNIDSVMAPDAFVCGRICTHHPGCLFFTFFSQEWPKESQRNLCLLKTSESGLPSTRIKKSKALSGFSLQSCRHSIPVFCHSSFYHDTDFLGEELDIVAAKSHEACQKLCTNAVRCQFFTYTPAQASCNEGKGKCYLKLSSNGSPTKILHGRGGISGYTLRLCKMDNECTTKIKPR", "T1 sequence (P03951 388-625 limits assumed)": "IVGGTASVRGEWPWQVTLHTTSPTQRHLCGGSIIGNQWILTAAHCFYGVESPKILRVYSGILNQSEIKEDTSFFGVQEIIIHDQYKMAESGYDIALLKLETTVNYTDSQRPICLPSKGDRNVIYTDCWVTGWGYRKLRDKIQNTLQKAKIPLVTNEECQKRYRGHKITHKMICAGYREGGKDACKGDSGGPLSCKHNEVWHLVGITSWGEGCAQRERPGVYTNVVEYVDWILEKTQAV", "assay": "Inhibition of human coagulation factor 11a using pyroGlu-Pro-Arg-pNA as substrate after 10 to 120 mins at 25 degC by spectrophotometric method"}, "Coagulation factor XI [2]": {"molecular_target": "T1, Coagulation factor XI", "assay": "Inhibition of human coagulation factor 11a using pyroGlu-Pro-Arg-pNA as substrate after 10 to 120 mins at 37 degC by spectrophotometric method", "outline": "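Purified human proteases, 37 °C; reaction started by adding enzyme to substrate (up to 4× Km) ± inhibitor; compound from DMSO, 1% DMSO final except where noted. […] Buffers: FXIa, chymotrypsin, tPA, plasmin, urokinase in 50 mM HEPES pH 7.4, 145 mM NaCl, 5 mM KCl, 0.1% PEG 8000; FXa, thrombin, trypsin, plasma kallikrein, aPC in 100 mM Na phosphate pH 7.4, 200 mM NaCl, 0.5% PEG 8000; FIXa in 50 mM Tris pH 7.4, 100 mM NaCl, 5 mM CaCl2, 0.5% PEG 8000, 2% DMSO.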"}, "Plasma": {"tested_on": "Plasma", "assay": "Anticoagulant activity in human plasma assessed as concentration required to produce 50% increase in activated partial thromboplastin time", "type": "functional", "outline": "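Citrated (one-tenth volume 0.11 M) plasma from healthy volunteers, spun 2,000 g 10 min, kept on ice; 10 mM DMSO stock diluted in plasma, up to 7 concentrations; aPTT on automated coagulometer, duplicates as mean ratio to baseline; EC1.5x (50% prolongation) by linear interpolation, as total plasma concentration.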"}, "[3]": {"assay": "Half life in human liver microsomes", "type": "ADME, microsome"}, "[4]": {"assay": "Half life in Beagle dog at 0.2 mg/kg, iv administered as 10 mins infusion or 0.4 mg/kg, po via gavage administered as cassette dose by LC-MS/MS method", "type": "ADME, organism-based, Canis lupus familiaris", "conditions": "in vivo", "outline": "(§1)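 Dog PK vehicles as footnoted: iv in 70% PEG 400/20% water/10% ethanol; po either 70% PEG 400/20% TPGS/10% ethanol or the same PEG 400/water/ethanol vehicle used for iv.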"}, "[5]": {"assay": "Volume of distribution at steady state in Beagle dog at 0.2 mg/kg, iv administered as 10 mins infusion or 0.4 mg/kg, po via gavage administered as cassette dose by LC-MS/MS method", "type": "ADME, organism-based, Canis lupus familiaris", "conditions": "in vivo, read-out: Vdss", "outline": "as §1"}, "Canis familiaris [6]": {"tested_on": "Canis familiaris", "assay": "Oral bioavailability in Beagle dog at 0.4 mg/kg administered via gavage as cassette dose by LC-MS/MS method", "type": "ADME, organism-based, Canis lupus familiaris", "conditions": "in vivo", "outline": "as §1"}, "Canis familiaris [7]": {"tested_on": "Canis familiaris", "assay": "AUC in Beagle dog at 0.4 mg/kg, po administered via gavage as cassette dose by LC-MS/MS method", "type": "ADME, organism-based, Canis lupus familiaris", "conditions": "in vivo", "outline": "as §1"}, "[8]": {"assay": "Half life in dog liver microsomes", "type": "ADME, Canis lupus familiaris, microsome"}}, "data": [{"compound": "COC(=O)Nc1ccc2c(c1)OCCCCC[C@H](NC(=O)/C=C/c1cc(Cl)ccc1-n1cnnn1)c1nc-2c[nH]1", "values": [{"measurement": "Ki", "setting": "Coagulation factor XI [1]", "value": 420, "unit": "nM"}]}, {"compound": "COC(=O)Nc1ccc2c(c1)NC(=O)OCCCC[C@H](NC(=O)/C=C/c1cc(Cl)ccc1-n1cnnn1)c1nc-2c[nH]1", "values": [{"measurement": "Ki", "setting": "Coagulation factor XI [2]", "value": 3.8, "unit": "nM"}, {"measurement": "EC1.5", "setting": "Plasma", "value": 0.86, "unit": "µM"}, {"measurement": "half-life", "setting": "[3]", "value": 1.03, "unit": "h"}]}, {"compound": "COC(=O)Nc1ccc2c(c1)OCCCCCC[C@H](NC(=O)/C=C/c1cc(Cl)ccc1-n1cnnn1)c1nc-2c[nH]1", "values": [{"measurement": "Ki", "setting": "Coagulation factor XI [2]", "value": 159, "unit": "nM"}, {"measurement": "half-life", "setting": "[4]", "value": 2.1, "unit": "h"}, {"measurement": "Vd", "setting": "[5]", "value": 2.2, "unit": "L/kg"}, {"measurement": "F", "setting": "Canis familiaris [6]", "value": 17, "unit": "%"}, {"measurement": "AUC", "setting": "Canis familiaris [7]", "value": 0.119, "unit": "µM·h"}, {"measurement": "half-life", "setting": "[8]", "value": 1.47, "unit": "h"}]}, {"compound": "COC(=O)Nc1ccc2c(c1)CCCCCCC[C@H](NC(=O)/C=C/c1cc(Cl)ccc1-n1cnnn1)c1nc-2c[nH]1", "values": [{"measurement": "Ki", "setting": "Coagulation factor XI [2]", "value": 600, "unit": "nM"}]}, {"compound": "COC(=O)Nc1ccc2c(c1)NC(=O)OC/C=C/C[C@H](NC(=O)/C=C/c1cc(Cl)ccc1-n1cnnn1)c1nc-2c[nH]1", "values": [{"measurement": "Ki", "setting": "Coagulation factor XI [2]", "value": 0.88, "unit": "nM"}, {"measurement": "EC1.5", "setting": "Plasma", "value": 0.45, "unit": "µM"}, {"measurement": "half-life", "setting": "[3]", "value": 1.15, "unit": "h"}]}, {"compound": "COC(=O)Nc1ccc2c(c1)NC(=O)C/C=C/C[C@H](NC(=O)/C=C/c1cc(Cl)ccc1-n1cnnn1)c1nc-2c[nH]1", "values": [{"measurement": "Ki", "setting": "Coagulation factor XI [2]", "value": 264, "unit": "nM"}, {"measurement": "EC1.5", "setting": "Plasma", "value": ">40", "unit": "µM"}]}, {"compound": "COC(=O)Nc1ccc2c(c1)OCCC/C=C/C[C@H](NC(=O)/C=C/c1cc(Cl)ccc1-n1cnnn1)c1nc-2c[nH]1", "values": [{"measurement": "Ki", "setting": "Coagulation factor XI [2]", "value": 3920, "unit": "nM"}]}, {"compound": "COC(=O)Nc1ccc2c(c1)NC(=O)CC/C=C\\C[C@H](NC(=O)/C=C/c1cc(Cl)ccc1-n1cnnn1)c1nc-2c[nH]1", "values": [{"measurement": "EC1.5", "setting": "Plasma", "value": 12, "unit": "µM"}]}, {"compound": "COC(=O)Nc1ccc2c(c1)OCCCCCC[C@H](NC(=O)/C=C/c1cc(Cl)ccc1-n1cnnn1)c1nc-2c(Cl)[nH]1", "values": [{"measurement": "Ki", "setting": "Coagulation factor XI [2]", "value": 76, "unit": "nM"}, {"measurement": "EC1.5", "setting": "Plasma", "value": ">40", "unit": "µM"}]}, {"compound": "COC(=O)Nc1ccc2c(c1)CCCC/C=C/C[C@H](NC(=O)/C=C/c1cc(Cl)ccc1-n1cnnn1)c1nc-2c[nH]1", "values": [{"measurement": "Ki", "setting": "Coagulation factor XI [2]", "value": 184, "unit": "nM"}, {"measurement": "EC1.5", "setting": "Plasma", "value": ">40", "unit": "µM"}]}]}
